# Laboratory results reported in ChEMBL document CHEMBL4732226, “Discovery of a potent G-protein-coupled receptor 119 agonist for the treatment of type 2 diabetes” (Bioorg Med Chem, 2021).
# How the values were obtained:
# [1] = Toxicity in male Wistar rat assessed as ratio of testes to body weight at 200 mg/kg, po after 28 days (reference value: 1.248 +/- 0.073); type: organism-based; details: in vivo, 672 h, time 28 day
# [2] = Toxicity in female Wistar rat assessed as ratio of uterus to body weight at 200 mg/kg, po after 28 days (reference value: 0.335 +/- 0.108); type: organism-based; details: in vivo, 672 h, time 28 day
# Mus musculus = assay: Antidiabetic activity in po dosed db/db mouse assessed as reduction in blood glucose level administered up to 14 days pretreated for 30 mins followed by glucose-stimulation and measured up to 120 mins by OGTT method relative to control; type: functional, organism-based; details: dose 1-50 mg/kg, time day <=14
# In short: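 Male db/db mice dosed orally once daily for 14 days at 1 to 50 mg/kg. Oral glucose 2 g/kg given 30 min after dosing, then blood glucose followed for 0–120 min. Glucose AUC determined on day 1 and day 14; mean ± s.e.m.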
# [3] = Toxicity in male Wistar rat assessed as ratio of heart to body weight at 100 mg/kg, po after 28 days (reference value: 0.333 +/- 0.036); type: organism-based; details: in vivo, 672 h, time 28 day
# [4] = Toxicity in male Wistar rat assessed as globulin level at 100 mg/kg, po after 28 days (reference value: 2.62 +/- 0.12 g/dl); type: organism-based; details: in vivo, 672 h, time 28 day
# [5] = Toxicity in male Wistar rat assessed as ratio of brain to body weight at 100 mg/kg, po after 28 days (reference value: 0.766 +/- 0.038); type: organism-based; details: in vivo, 672 h, time 28 day
# [6] = Toxicity in female Wistar rat assessed as glucose level at 200 mg/kg, po after 28 days (reference value: 78.4 +/- 8.36 mg/dl); type: organism-based; details: in vivo, 672 h, time 28 day
# [7] = Toxicity in male Wistar rat assessed as ALT level at 200 mg/kg, po after 28 days (reference value: 30.47 +/- 2.63 U/L); type: organism-based; details: in vivo, 672 h, time 28 day
# [8] = Toxicity in female Wistar rat assessed as creatinine level at 200 mg/kg, po after 28 days (reference value: 0.6 +/- 0.04 mg/dl); type: organism-based; details: in vivo, 672 h, time 28 day
# [9] = Toxicity in male Wistar rat assessed as ratio of testes to body weight at 400 mg/kg, po after 28 days (reference value: 1.248 +/- 0.073); type: organism-based; details: in vivo, 672 h, time 28 day
# [10] = Toxicity in male Wistar rat assessed as ratio of thymus to body weight at 200 mg/kg, po after 28 days (reference value: 0.148 +/- 0.023); type: organism-based; details: in vivo, 672 h, time 28 day
# [11] = Toxicity in female Wistar rat assessed as ratio of brain to body weight at 100 mg/kg, po after 28 days (reference value: 1.1 +/- 0.078); type: organism-based; details: in vivo, 672 h, time 28 day
# [12] = Toxicity in male Wistar rat assessed as ratio of spleen to body weight at 200 mg/kg, po after 28 days (reference value: 0.206 +/- 0.026); type: organism-based; details: in vivo, 672 h, time 28 day
# [13] = Toxicity in male Wistar rat assessed as AST level at 200 mg/kg, po after 28 days (reference value: 119.4 +/- 9.3 U/L); type: organism-based; details: in vivo, 672 h, time 28 day
# [14] = Toxicity in female Wistar rat assessed as globulin level at 100 mg/kg, po after 28 days (reference value: 2.44 +/- 0.18 g/dl); type: organism-based; details: in vivo, 672 h, time 28 day
# [15] = Cmax in Sprague-Dawley rat at 25 mg/kg, po up to 24 hrs; type: ADME, organism-based; design: route oral, dose 25 mg/kg, time <=24; details: in vivo
# In short: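 Male SD rats fasted overnight, water ad libitum, fed 4 h after dosing. Single oral gavage of 25 mg/kg as a homogeneous suspension in 0.5% Tween 80 in 0.5% Na-CMC. Blood drawn into Na-heparin tubes at 0.25, 0.5, 1, 2, 4, 6, 8 and 24 h; plasma stored at -70°C. Parameters by non-compartmental analysis, with C0 taken as zero and BLQ samples set to zero.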
# [16] = Toxicity in male Wistar rat assessed as urea level at 200 mg/kg, po after 28 days (reference value: 58.14 +/- 9.13 mg/dl); type: organism-based; details: in vivo, 672 h, time 28 day
# [17] = Toxicity in male Wistar rat assessed as ratio of brain to body weight at 200 mg/kg, po after 28 days (reference value: 0.766 +/- 0.038); type: organism-based; details: in vivo, 672 h, time 28 day
# [18] = molecular target: T1, Glucose-dependent insulinotropic receptor (Homo sapiens) (UniProt Q8TDV5); assay: Agonist activity at human GPR119 stably transfected in CHO-K1 cells assessed as increase in cAMP stimulation after 1 hr by enzyme immunoassay relative to AR231453; type: functional, cell-based; details: filed as agonist
# T1 sequence (whole entry): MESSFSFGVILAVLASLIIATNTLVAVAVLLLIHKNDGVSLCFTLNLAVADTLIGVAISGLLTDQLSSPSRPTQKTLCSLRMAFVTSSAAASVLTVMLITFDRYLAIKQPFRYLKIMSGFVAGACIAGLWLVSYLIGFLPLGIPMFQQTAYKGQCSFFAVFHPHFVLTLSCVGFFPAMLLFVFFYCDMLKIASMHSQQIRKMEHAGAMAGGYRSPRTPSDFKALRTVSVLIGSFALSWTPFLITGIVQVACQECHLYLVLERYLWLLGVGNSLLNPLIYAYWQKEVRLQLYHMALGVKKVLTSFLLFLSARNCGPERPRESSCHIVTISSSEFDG
# [19] = Toxicity in female Wistar rat assessed as ALP level at 100 mg/kg, po after 28 days (reference value: 100.14 +/- 21.98 U/L); type: organism-based; details: in vivo, 672 h, time 28 day
# [20] = Toxicity in female Wistar rat assessed as change in survival at 100 to 400 mg/kg, po after 28 days; type: organism-based; details: in vivo, 672 h, dose 100-400 mg/kg, time 28 day
# In short: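 Repeated-dose oral toxicity by gavage in Wistar rats, 10 males and 10 females per group, given 100, 200 or 400 mg/kg once daily for 28 days. Endpoints were clinical signs, mortality, neurobehaviour, food intake, ophthalmic examination and body weight. Animals were sacrificed on day 29 for blood biochemistry, organ-to-body weight ratios and histopathology.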
# [21] = Toxicity in male Wistar rat assessed as ALT level at 400 mg/kg, po after 28 days (reference value: 30.47 +/- 2.63 U/L); type: organism-based; details: in vivo, 672 h, time 28 day
# [22] = Toxicity in male Wistar rat assessed as ratio of spleen to body weight at 100 mg/kg, po after 28 days (reference value: 0.206 +/- 0.026); type: organism-based; details: in vivo, 672 h, time 28 day
# [23] = Toxicity in male Wistar rat assessed as ALT level at 100 mg/kg, po after 28 days (reference value: 30.47 +/- 2.63 U/L); type: organism-based; details: in vivo, 672 h, time 28 day
# [24] = Toxicity in female Wistar rat assessed as ratio of liver to body weight at 200 mg/kg, po after 28 days (reference value: 3.219 +/- 0.221); type: organism-based; details: in vivo, 672 h, time 28 day
# [25] = Toxicity in female Wistar rat assessed as ratio of thymus to body weight at 400 mg/kg, po after 28 days (reference value: 0.260 +/- 0.025); type: organism-based; details: in vivo, 672 h, time 28 day
# [26] = Toxicity in female Wistar rat assessed as ALP level at 400 mg/kg, po after 28 days (reference value: 100.14 +/- 21.98 U/L); type: organism-based; details: in vivo, 672 h, time 28 day
# [27] = Toxicity in female Wistar rat assessed as ALT level at 100 mg/kg, po after 28 days (reference value: 21.28 +/- 2.31 U/L); type: organism-based; details: in vivo, 672 h, time 28 day
smiles,measurement,setting,value
Cc1c(Oc2cccc(/C=C3\SC(=O)NC3=O)c2)ncnc1OC1CCN(C(=O)OC(C)(C)C)CC1,Ratio,[1],1.289
same,Ratio,[2],0.33
same,Activity,Mus musculus,Dose-dependent effect
same,Ratio,[3],0.347
same,Activity,[4],2.5 g/dL
same,Ratio,[5],0.83
same,Activity,[6],82.1 mg/dL
same,Activity,[7],30.15 U/L
same,Activity,[8],0.66 mg/dL
same,Ratio,[9],1.23
same,Ratio,[10],0.175
same,Ratio,[11],1.103
same,Ratio,[12],0.22
same,Activity,[13],116.98 U/L
same,Activity,[14],2.39 g/dL
same,Cmax,[15],4960 ng/mL
same,Activity,[16],55.62 mg/dL
same,Ratio,[17],0.824
same,Emax,[18],160%
same,Activity,[19],103.72 U/L
same,Activity,[20],Non-Toxic
same,Activity,[21],29.6 U/L
same,Ratio,[22],0.222
same,Activity,[23],28.9 U/L
same,Ratio,[24],3.285
same,Ratio,[25],0.244
same,Activity,[26],100.97 U/L
same,Activity,[27],22.37 U/L
